# Measurements of several laboratories.
# Lines come from different studies, so protocols differ.
# Cell line: A549
# Read-out: cell growth or viability
SMILES,method,concentration,time,endpoint,result
CCOC(=O)C1CCN(C(=O)c2ccc(N(CC)Cc3cnc4nc(N)nc(N)c4n3)cc2)CC1,ATP luminescence,,,GI50,4.38 µM
O=C1OC2(c3ccccc31)c1cc(Br)c(O)c(Br)c1Oc1c2cc(Br)c(O)c1Br,CCK-8,,48 h,CC50,> 200 µM
CCCCCCCCCCCCCCCC(=O)O,MTS,,24 h,IC50,145 µM
CC(=O)O[C@H]1C(=O)[C@@]2(C)[C@H]([C@H](OC(=O)c3ccccc3)[C@]3(O)C[C@H](OC(=O)[C@H](O)[C@@H](NC(=O)c4ccccc4)c4ccccc4)C(C)=C1C3(C)C)[C@]1(OC(C)=O)CO[C@@H]1C[C@@H]2O,MTT,,48 h,IC50,0.45 µM
CN(Cc1cnc2nc(N)nc(N)c2n1)c1ccc(C(=O)N2CCCCC2)cc1,ATP luminescence,,,GI50,34.9 µM
CC(C)=CCc1c(O)c(CC=C(C)C)c2occ(-c3ccc(O)cc3)c(=O)c2c1O,MTT,100 µg/mL,,viability,121%
O=C1OC2(c3ccccc31)c1ccc(O)c(Br)c1Oc1c2ccc(O)c1Br,CCK-8,,48 h,CC50,> 200 µM
O=C(O)CCCCC#CCCCC1CCCCC1,MTS,,24 h,IC50,40 µM
C=C(C)[C@H](CC=C(C)C)Cc1c(O)cc(O)c2c1O[C@H](c1ccc(O)cc1O)CC2=O,MTT,,48 h,IC50,18.1 µM
O=C1OC2(c3ccccc31)c1ccc(O)c(I)c1Oc1c2ccc(O)c1I,CCK-8,,48 h,CC50,> 200 µM
COc1cc2oc(-c3ccc(O)cc3O)c(CC=C(C)C)c(=O)c2c(O)c1/C=C/C(C)C,crystal violet,,72 h,CC50,38 µM
O=C1OC2(c3ccc(O)cc3Oc3cc(O)ccc32)c2ccccc21,CCK-8,,48 h,CC50,> 200 µM
C=C(C)[C@H](CC=C(C)C)Cc1c(O)cc(O)c2c1O[C@H](c1ccccc1O)CC2=O,MTT,,48 h,IC50,36.1 µM
O=C(O)c1ccc2c(c1)C(=O)OC21c2ccc(O)cc2Oc2cc(O)ccc21,CCK-8,,48 h,CC50,> 200 µM
Nc1nc(N)c2nc(CNc3ccc(C(=O)NCCc4ccccc4)cc3)cnc2n1,ATP luminescence,,,GI50,38.8 µM
